# Test results published in ChEMBL document CHEMBL1122744, “2-Chloroethyl (methylsulfonyl)methanesulfonate and related (methylsulfonyl)methanesulfonates. Antineoplastic activity in vivo” (J Med Chem, 1984).
# Where “and” joins values, the source holds several entries; their conditions need not be identical. Equal values may be shown once.
# What was measured:
# [1] = Ratio of median survival times for non-survivors at dose 50 mg/kg in exp2; assay type: functional
# Outline: (§1)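 Mice were inoculated ip with 10^6 P388 leukemia cells on day 0. Groups of six (occasionally five) were dosed ip qd on days 1–5 with fresh suspensions; 30 mice served as untreated controls. Deaths were recorded daily up to day 60. T/C% compares the median survival of treated non-survivors (<60 days) with the control median. Medians used grouped data when there were no 30-day survivors, otherwise ungrouped data. t = toxic.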
# Mus musculus [2] = assay: Mortality by day 5 expressed as number of mice died to the total treated at dose 100 mg/kg in exp2; 0/6; assay type: ADME, organism-based; parameters: dose 100 mg/kg; conditions: in vivo
# Mus musculus [3] = assay: Mortality by day 5 expressed as number of mice died to the total treated at dose 50 mg/kg in exp1; 0/6; assay type: ADME, organism-based; parameters: dose 50 mg/kg; conditions: in vivo
# Mus musculus [4] = assay: Mortality by day 5 expressed as number of mice died to the total treated at dose 100 mg/kg in exp1; 0/6; assay type: ADME, organism-based; parameters: dose 100 mg/kg; conditions: in vivo
# Mus musculus [5] = assay: Change in weight by day 5, obtained by subtracting treated groups of animals minus control groups of animals at dose 200 mg/kg in exp1.; assay type: functional; conditions: 200 mg/kg
# Outline: (§2)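 Mice were inoculated ip with 10^6 P388 leukemia cells on day 0, when treated and control mice weighed 19–22 g. Treatment was given ip once daily on days 1–5, within about 5 min of preparing the solution or suspension. Groups of six (occasionally five) were treated, with 30 untreated inoculated mice as controls. The day-5 weight change is the mean treated change minus the mean control change.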
# Mus musculus [6] = assay: Median survival time of the untreated control groups, in which there are no 30-day survivors at dose 200 mg/kg in exp1; assay type: functional
# [7] = Ratio of median survival times for non-survivors at dose 50 mg/kg in exp1; assay type: functional; parameters: unit: %; outline: as §1
# Mus musculus [8] = assay: Change in weight by day 5, obtained by subtracting treated groups of animals minus control groups of animals at dose 50 mg/kg in exp2; assay type: functional; outline: as §2
# Mus musculus [9] = assay: Median survival time of the treated control groups, in which there are no 30-day survivors at dose 200 mg/kg in exp1; assay type: functional
# Mus musculus [10] = assay: Median survival time of the treated control groups, in which there are no 30-day survivors at dose 50 mg/kg in exp1; assay type: functional
# Mus musculus [11] = assay: Median survival time of the treated control groups, in which there are no 30-day survivors at dose 100 mg/kg in exp2; assay type: functional
# Mus musculus [12] = assay: Median survival time of the treated control groups, in which there are no 30-day survivors at dose 50 mg/kg in exp2; assay type: functional
# Mus musculus [13] = assay: Change in weight by day 5, obtained by subtracting treated groups of animals minus control groups of animals at dose 50 mg/kg in exp1.; assay type: functional; outline: as §2
# Mus musculus [14] = assay: Median survival time of the treated control groups, in which there are no 30-day survivors at dose 100 mg/kg in exp1; assay type: functional
# [15] = Ratio of median survival times for non-survivors at dose 150 mg/kg in exp2; assay type: functional; outline: as §1
# [16] = Ratio of median survival times for non-survivors at dose 100 mg/kg in exp1; assay type: functional; parameters: unit: %; outline: as §1
# Mus musculus [17] = assay: Median survival time of the treated control groups, in which there are no 30-day survivors at dose 150 mg/kg in exp2; assay type: functional
# Mus musculus [18] = assay: Median survival time of the untreated control groups, in which there are no 30-day survivors at dose 100 mg/kg in exp2; assay type: functional
# Mus musculus [19] = assay: Median survival time of the untreated control groups, in which there are no 30-day survivors at dose 150 mg/kg in exp2; assay type: functional
# [20] = Ratio of median survival times for non-survivors at dose 100 mg/kg in exp2; assay type: functional; outline: as §1
# Mus musculus [21] = assay: Mortality by day 5 expressed as number of mice died to the total treated at dose 200 mg/kg in exp1; 0/6; assay type: ADME, organism-based; parameters: dose 200 mg/kg; conditions: in vivo
# Mus musculus [22] = assay: Change in weight by day 5, obtained by subtracting treated groups of animals minus control groups of animals at dose 100 mg/kg in exp2; assay type: functional; outline: as §2
# [23] = Ratio of median survival times for non-survivors at dose 200 mg/kg in exp1; t= toxic; assay type: ADME, organism-based; parameters: dose 200 mg/kg; conditions: in vivo; outline: as §1
# Mus musculus [24] = assay: Mortality by day 5 expressed as number of mice died to the total treated at dose 150 mg/kg in exp2; 0/6; assay type: ADME, organism-based; parameters: dose 150 mg/kg; conditions: in vivo
# Mus musculus [25] = assay: Median survival time of the untreated control groups, in which there are no 30-day survivors at dose 100 mg/kg in exp1; assay type: functional
# Mus musculus [26] = assay: Median survival time of the untreated control groups, in which there are no 30-day survivors at dose 50 mg/kg in exp1; assay type: functional
# Mus musculus [27] = assay: Change in weight by day 5, obtained by subtracting treated groups of animals minus control groups of animals at dose 150 mg/kg in exp2; assay type: functional; outline: as §2
compound,measurement,setting,value
CCOS(=O)(=O)CS(C)(=O)=O,Ratio,[1],133
same,Mortality,Mus musculus [2],0
same,Mortality,Mus musculus [3],0
same,Mortality,Mus musculus [4],0
same,Change in weight,Mus musculus [5],-5 and -3.4
same,Median survival time,Mus musculus [6],11.2
same,Ratio,[7],118
same,Change in weight,Mus musculus [8],-1.8
same,Median survival time,Mus musculus [9],6.9
same,Median survival time,Mus musculus [10],13.3
same,Median survival time,Mus musculus [11],17.9
same,Median survival time,Mus musculus [12],14
same,Change in weight,Mus musculus [13],-1.4
same,Median survival time,Mus musculus [14],18
same,Ratio,[15],104
same,Ratio,[16],160
same,Median survival time,Mus musculus [17],11
same,Median survival time,Mus musculus [18],10.5
same,Median survival time,Mus musculus [19],10.5
same,Ratio,[20],170
same,Mortality,Mus musculus [21],0
same,Change in weight,Mus musculus [22],-4.3
same,Ratio,[23],Toxic
same,Mortality,Mus musculus [24],0
same,Median survival time,Mus musculus [25],11.2
same,Median survival time,Mus musculus [26],11.2
same,Change in weight,Mus musculus [27],-5.4
